Columns and labels:
[1] = test system: wild-type Arabidopsis seedlings; test: Hypocotyl elongation assay, wild-type Arabidopsis co-treated with KAR2; assay type: in vivo, Arabidopsis thaliana; conditions: 0.3 µM KAR2
[2] = test system: wild-type Arabidopsis seeds; assay type: in vivo, Arabidopsis thaliana; conditions: after high temperature, 1 µM KAR2
How it was run: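 Sterilized, stratified Columbia seeds (~30 per well) sown on 0.2% phytoagar containing 1 µM KAR₂ and a concentration series of test compound. Incubated at 30 °C under continuous white light (20 μmol m⁻² s⁻¹) 48 h, then 22 °C for 48 h. Germination % = germinated/total seeds per well; 6 biological replicates, means ± SE; one-way ANOVA with Tukey's HSD.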

## O=C(N1CCc2ccccc21)n1ccnn1 [KK094]
[1]
  Concentration at which KAR2-suppressed hypocotyl length is restored: 0.3 µM
[2]
  Concentration inhibiting the recovery of seed germination by KAR2: 100 µM
